SMILES strings stand for the structures. Screen size: about 51,000 compounds; about 150 (0.29%) were called active. The sample as a whole holds a higher share of actives than the screen did. Values without a mark were called inactive.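 The calls were made as follows: active = both repeat wells score below -2 in polarization z-score versus plate sample wells, excluding overly bright wells; inactive = the rest.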

The test system of the test is LANA (ORF73) N-terminal peptide binding to nucleosomes, Human herpesvirus 8. The test is described as follows: LANA N-terminal peptide–nucleosome interaction blockers – biochemical, fluorescence polarization, FITC-LANA1-23, chicken nucleosomes, primary screen (AID 720717). The following applies: FITC-LANA1-23 / chicken nucleosome fluorescence polarization; hits give low values. Summed up: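 Assay system: purified chicken nucleosomes with FITC-labelled LANA N-terminal peptide (1-23) / Probe or stimulus: 50 nM FITC-LANA1-23 probe / Compound dosing: pin-transferred compound, 100 nL / Times: compound with peptide–nucleosome mix 10–45 min at room temperature / Technique: fluorescence polarization, 480 nm excitation, 535 nm parallel and perpendicular emission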
Background: Polarisation of emitted light reports the rotation of a fluorescent probe.
Take `CN1CCc2c(c(S)[nH]c(=S)c2C#N)C1`: the z-score is -3.73 (active).
Turning to `O=C(c1ccccc1)c1cc(Cl)ccc1NC(=O)C(F)(F)F`, the z-score is -0.891.
As to `CCOC(=O)c1sc2nc3c(cc2c1N)CN(C)CC3`, the z-score is 0.365.
Turning to `Cc1cccc(NC(=O)OC2CN3CCC2CC3)c1` (stereo not given), the z-score is -0.799.
As for `CC1(C)CC(Nc2nc(Cl)c(C#N)c(Cl)c2Cl)CC(C)(C)N1`, the z-score was -1.52.
